Test results taken from paper PMC12137828 (Nature Communications, 2025).
Read-outs that look alike come from different tables or passages of the source.

Assays:
AtDHAD = biological target: T1, AtDHAD (Arabidopsis thaliana, UniProt Q9LIR4); test: MST assay, binding affinity
T1 sequence (Q9LIR4 35-608): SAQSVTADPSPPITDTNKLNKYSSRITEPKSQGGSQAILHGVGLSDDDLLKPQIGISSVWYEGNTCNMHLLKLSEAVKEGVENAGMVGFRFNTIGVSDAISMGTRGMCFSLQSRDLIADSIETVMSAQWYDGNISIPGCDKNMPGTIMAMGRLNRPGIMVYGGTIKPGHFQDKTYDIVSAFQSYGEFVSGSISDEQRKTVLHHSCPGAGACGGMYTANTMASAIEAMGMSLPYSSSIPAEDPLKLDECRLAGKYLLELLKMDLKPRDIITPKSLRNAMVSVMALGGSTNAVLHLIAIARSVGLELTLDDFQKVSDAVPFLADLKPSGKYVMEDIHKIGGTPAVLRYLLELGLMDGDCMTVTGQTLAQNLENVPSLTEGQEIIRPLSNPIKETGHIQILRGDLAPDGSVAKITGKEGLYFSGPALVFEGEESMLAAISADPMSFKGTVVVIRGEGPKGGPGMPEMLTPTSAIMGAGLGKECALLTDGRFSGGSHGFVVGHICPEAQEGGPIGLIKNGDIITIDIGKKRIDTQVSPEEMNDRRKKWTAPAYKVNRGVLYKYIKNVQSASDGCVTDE
Method in brief: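 AtDHAD was expressed in E. coli BL21(DE3) under IPTG induction, with FeCl3 and L-Ara added to stabilise the [2Fe-2S] cluster. It was purified by Ni-NTA anaerobically and lysine-labelled with RED-NHS dye. Ligand from 10−10 to 10−1 M was incubated with 50 nM labelled protein for 30 min at 4 °C in phosphate buffer (0.05% Tween 20, pH 7.4). Excitation was 100% or 40%, with medium MST power. Kd is given as mean ± SD.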

cyanobacteria = conditions: by targeting DHAD ref 3; cited from earlier work
[1] = test system: 2-week-old A. thaliana plants; test: Postemergence treatment of A. thaliana; format: in vivo, Arabidopsis thaliana
Method in brief: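 Col-0 seeds were chilled at 4 °C for 3 days and grown in soil pots in a light incubator at 22 °C with an 8 h light/16 h dark cycle. Test compound was dissolved in DMSO and diluted with 0.5% aqueous Tween 80 to a final 200 μg/mL (DMSO below 5%), then applied by foliar spray. Fresh weight inhibition was read out.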

[2] = test system: glufosinate-resistant Arabidopsis thaliana; conditions: 250 µM ref 2; cited from earlier work

Kd (AtDHAD; Kd) | Molecule | growth of cyanobacteria (cyanobacteria) | Kd (AtDHAD) | Fresh weight inhibition rate (%) ([1]; 200 μg/mL foliar spray, 20 days after treatment) | symptoms after postemergence treatment of two-week-old plants ([1]; foliar spray, 200 μg/mL) | herbicidal activity against glufosinate-resistant Arabidopsis thaliana [2]
5.39 µM | CC(C)(O)C(O)C(=O)O (stereo not shown) [Substrate (dihydroxyisovalerate), 2,3-dihydroxy-3-methylbutanoic acid] | – | – | – | – | –
507 µM | O=C(O)C(O)C(=O)O [TA, tartronic acid] | inhibited the growth of cyanobacteria | – | – | – | –
– | aspterric acid [AA] | – | 3.41 µM | 55.96% | cessation of new leaf production and the onset of leaf wilting | exhibits herbicidal activity
